Results published in ChEMBL document CHEMBL4311965, “Antimicrobial activity of amphipathic α,α-disubstituted β-amino amide derivatives against ESBL - CARBA producing multi-resistant bacteria; effect of halogenation, lipophilicity and cationic character” (Eur J Med Chem, 2019).
Values after ≈ are worked out from the molar mass of the structure shown.

Assays:
[1] = test system: Klebsiella pneumoniae; experiment: Antibacterial activity against multidrug-resistant Klebsiella pneumoniae 50531633 producing New Delhi metallo-beta-lactamase-1 and oxcillinase-181 cultured in MHB medium assessed as reduction in bacterial growth incubated for 24 hrs by microdilution susceptibility test; assay type: functional; conditions: Klebsiella pneumoniae, 50531633, 24 h
In short: (§1)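 Broth microdilution per CLSI M07-A9 (modified). Working solutions made from concentrated DMSO stocks kept at r.t., diluted in double-distilled water, final DMSO <1%. Inoculum 1–1.2 x 10⁶ cells/mL in Mueller-Hinton broth, mixed 1:1 with compound. 37 °C, 24 h, four parallels. Read as OD₆₀₀. Where precipitation left residual OD, the point of major OD decrease was taken as the inhibitory concentration.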

[2] = test system: Acinetobacter baumannii; experiment: Antibacterial activity against multidrug-resistant Acinetobacter baumannii K55-13 producing oxcillinase-24 cultured in MHB medium assessed as reduction in bacterial growth incubated for 24 hrs by microdilution susceptibility test; assay type: functional; conditions: K55-13, 24 h; in short: as §1
[3] = test system: Acinetobacter baumannii; experiment: Antibacterial activity against multidrug-resistant Acinetobacter baumannii K44-35 producing oxcillinase-23 cultured in MHB medium assessed as reduction in bacterial growth incubated for 24 hrs by microdilution susceptibility test; assay type: functional; conditions: K44-35, 24 h; in short: as §1
[4] = test system: Escherichia coli; experiment: Antibacterial activity against multidrug-resistant Escherichia coli 50739822 producing New Delhi metallo-beta-lactamase-1 cultured in MHB medium assessed as reduction in bacterial growth incubated for 24 hrs by microdilution susceptibility test; assay type: functional; conditions: Escherichia coli, 50739822, 24 h; in short: as §1
[5] = test system: Klebsiella pneumoniae; experiment: Antibacterial activity against multidrug-resistant Klebsiella pneumoniae K47-25 producing carbapenemase-2 cultured in MHB medium assessed as reduction in bacterial growth incubated for 24 hrs by microdilution susceptibility test; assay type: functional; conditions: K47-25, 24 h; in short: as §1
[6] = test system: Escherichia coli; experiment: Antibacterial activity against multidrug-resistant Escherichia coli 50579417 producing oxcillinase-48 cultured in MHB medium assessed as reduction in bacterial growth incubated for 24 hrs by microdilution susceptibility test; assay type: functional; conditions: Escherichia coli, 50579417, 24 h; in short: as §1
[7] = test system: MRC5; experiment: Cytotoxicity against human MRC5 cells assessed as reduction in cell viability incubated for 4 hrs by CellTiter 96 Aqueous One Solution Reagent based assay; conditions: MRC5, 4 h
In short: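 HepG2 and MRC-5 cells seeded at 35 000 and 15 000 cells/well respectively, then held overnight at 37 °C, 5% CO₂. Compounds in serum-free MEM Earle's applied for 4 h. MTS reagent (CellTiter 96 AQueous One) added for a further 1 h, absorbance read at 485 nm. Survival expressed relative to medium (negative) and Triton X-100 (positive) controls.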

[8] = test system: Staphylococcus aureus; experiment: Antibacterial activity against multidrug-resistant Staphylococcus aureus 85/2082 cultured in MHB medium assessed as reduction in bacterial growth incubated for 24 hrs by microdilution susceptibility test; assay type: functional; conditions: 85/2082, 24 h; in short: as §1
[9] = test system: Erythrocyte; experiment: Hemolytic activity against human RBC incubated for 1 hr; assay type: cell-based
In short: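 Heparinized human blood washed three times in warm PBS and set to 10% hct. Erythrocytes at 1% v/v final, with compound in PBS (DMSO <1%), shaken 1 h at 37 °C and then centrifuged. Supernatant absorbance read at 405 and 545 nm after PBS background subtraction. Haemolysis taken relative to 1% Triton X-100. Three independent replicates, EC50 averaged.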

[10] = test system: Acinetobacter baumannii; experiment: Antibacterial activity against multidrug-resistant Acinetobacter baumannii K47-42 producing oxcillinase-23 cultured in MHB medium assessed as reduction in bacterial growth incubated for 24 hrs by microdilution susceptibility test; assay type: functional; conditions: K47-42, 24 h; in short: as §1
[11] = test system: Escherichia coli; experiment: Antibacterial activity against multidrug-resistant Escherichia coli 50676002 producing New Delhi metallo-beta-lactamase-1 cultured in MHB medium assessed as reduction in bacterial growth incubated for 24 hrs by microdilution susceptibility test; assay type: functional; conditions: Escherichia coli, 50676002, 24 h; in short: as §1
[12] = test system: Corynebacterium glutamicum; experiment: Antibacterial activity against Corynebacterium glutamicum ATCC 13032 cultured in MHB medium assessed as no bacterial growth incubated at 20 degC for 24 hrs by microdilution susceptibility test; assay type: functional; conditions: ATCC 13032, 24 h
In short: (§2)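 Broth microdilution per CLSI M07-A9 with modifications. Inoculum about 2.5–3 x 10⁴ cells/mL in Mueller-Hinton broth, mixed 1:1 with test derivative. DMSO stocks diluted in double-distilled water, final DMSO <1%. Incubation 24 h at 37 °C (20 °C for C. glutamicum). Growth and sterility controls included; oxytetracycline reference.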

[13] = test system: Enterococcus faecium; experiment: Antibacterial activity against multidrug-resistant Enterococcus faecium K36-18 cultured in BHIB medium assessed as reduction in bacterial growth incubated for 24 hrs by microdilution susceptibility test; assay type: functional; conditions: K36-18, 24 h
In short: (§3)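 Enterococci grown in Brain Heart Infusion broth, otherwise broth microdilution per CLSI M07-A9 (modified). Concentrated DMSO stocks kept at r.t. and diluted in double-distilled water, final DMSO <1%. Inoculum 1–1.2 x 10⁶ cells/mL mixed 1:1 with compound. 37 °C, 24 h, four parallels. OD₆₀₀ read-out, lowest concentration with no growth.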

[14] = test system: Pseudomonas aeruginosa; experiment: Antibacterial activity against multidrug-resistant Pseudomonas aeruginosa 50692520 producing Verona integron encoded metallo beta-lactamse cultured in MHB medium assessed as reduction in bacterial growth incubated for 24 hrs by microdilution susceptibility test; assay type: functional; conditions: Pseudomonas aeruginosa, 50692520, 24 h; in short: as §1
[15] = test system: Acinetobacter baumannii; experiment: Antibacterial activity against multidrug-resistant Acinetobacter baumannii K12-21 producing oxcillinase-58 cultured in MHB medium assessed as reduction in bacterial growth incubated for 24 hrs by microdilution susceptibility test; assay type: functional; conditions: K12-21, 24 h; in short: as §1
[16] = test system: Escherichia coli; experiment: Antibacterial activity against Escherichia coli ATCC 25922 cultured in MHB medium assessed as no bacterial growth incubated at 37 degC for 24 hrs by microdilution susceptibility test; assay type: functional; conditions: ATCC 25922, 24 h; in short: as §2
[17] = test system: Staphylococcus aureus; experiment: Antibacterial activity against multidrug-resistant Staphylococcus aureus NCTC 10442 cultured in MHB medium assessed as reduction in bacterial growth incubated for 24 hrs by microdilution susceptibility test; assay type: functional; conditions: NCTC 10442, 24 h; in short: as §1
[18] = test system: Pseudomonas aeruginosa; experiment: Antibacterial activity against multidrug-resistant Pseudomonas aeruginosa K34-73 producing Verona integron encoded metallo beta-lactamse-4 cultured in MHB medium assessed as reduction in bacterial growth incubated for 24 hrs by microdilution susceptibility test; assay type: functional; conditions: K34-73, 24 h; in short: as §1
[19] = test system: Klebsiella pneumoniae; experiment: Antibacterial activity against multidrug-resistant Klebsiella pneumoniae 50625602 producing oxcillinase-245 cultured in MHB medium assessed as reduction in bacterial growth incubated for 24 hrs by microdilution susceptibility test; assay type: functional; conditions: Klebsiella pneumoniae, 50625602, 24 h; in short: as §1
[20] = test system: Enterococcus faecium; experiment: Antibacterial activity against multidrug-resistant Enterococcus faecium 50758899 cultured in BHIB medium assessed as reduction in bacterial growth incubated for 24 hrs by microdilution susceptibility test; assay type: functional; conditions: Enterococcus faecium, 50758899, 24 h; in short: as §3
[21] = test system: Acinetobacter baumannii; experiment: Antibacterial activity against multidrug-resistant Acinetobacter baumannii K63-58 producing oxcillinase-23 cultured in MHB medium assessed as reduction in bacterial growth incubated for 24 hrs by microdilution susceptibility test; assay type: functional; conditions: K63-58, 24 h; in short: as §1
[22] = test system: Staphylococcus aureus; experiment: Antibacterial activity against multidrug-resistant Staphylococcus aureus IHT 99040 cultured in MHB medium assessed as reduction in bacterial growth incubated for 24 hrs by microdilution susceptibility test; assay type: functional; conditions: IHT 99040, 24 h; in short: as §1

Compound	MIC [1] [µg/mL]	MIC [2] [µg/mL]	MIC [3] [µg/mL]	MIC [4] [µg/mL]	MIC [5] [µg/mL]	MIC [6] [µg/mL]	EC50 [7] [µg/mL]	MIC [8] [µg/mL]	EC50 [9] [µg/mL]	MIC [10] [µg/mL]	MIC [11] [µg/mL]	MIC [12] [µg/mL]	MIC [13] [µg/mL]	MIC [14] [µg/mL]	MIC [15] [µg/mL]	MIC [16] [µg/mL]	MIC [17] [µg/mL]	MIC [18] [µg/mL]	MIC [19] [µg/mL]	MIC [20] [µg/mL]	also measured
N=C(N)NCCNC(=O)C(CNC(=N)N)(Cc1cc(C(F)(F)F)cc(C(F)(F)F)c1)Cc1cc(C(F)(F)F)cc(C(F)(F)F)c1	> 32	> 32	> 32	32 (≈ 47.9 µM)	> 32	32 (≈ 47.9 µM)	> 64	8 (≈ 12 µM)	201 (≈ 301 µM)	> 32	32 (≈ 47.9 µM)	0.5 (≈ 0.749 µM)	8 (≈ 12 µM)	16 (≈ 24 µM)	> 32	4 (≈ 5.99 µM)	8 (≈ 12 µM)	16 (≈ 24 µM)	> 32	8 (≈ 12 µM)	MIC [21]: > 32 µg/mL; MIC [22]: 8 µg/mL (≈ 12 µM)
NCCNCC(CN)(Cc1ccccc1Br)Cc1ccccc1Br	16 (≈ 35.1 µM)	16 (≈ 35.1 µM)	16 (≈ 35.1 µM)	16 (≈ 35.1 µM)	16 (≈ 35.1 µM)	16 (≈ 35.1 µM)	8 (≈ 17.6 µM)	8 (≈ 17.6 µM)	209 (≈ 459 µM)	16 (≈ 35.1 µM)	16 (≈ 35.1 µM)	2 (≈ 4.39 µM)	16 (≈ 35.1 µM)	16 (≈ 35.1 µM)	16 (≈ 35.1 µM)	16 (≈ 35.1 µM)	16 (≈ 35.1 µM)	32 (≈ 70.3 µM)	16 (≈ 35.1 µM)	16 (≈ 35.1 µM)	MIC [21]: 16 µg/mL (≈ 35.1 µM); MIC [22]: 8 µg/mL (≈ 17.6 µM)
N#CC(Cc1cc(C(F)(F)F)cc(C(F)(F)F)c1)(Cc1cc(C(F)(F)F)cc(C(F)(F)F)c1)C(=O)NCCN	> 32	> 32	> 32	> 32	> 32	> 32	12 (≈ 20.7 µM)	32 (≈ 55.2 µM)	282 (≈ 487 µM)	> 32	> 32	8 (≈ 13.8 µM)	8 (≈ 13.8 µM)	> 32	> 32	32 (≈ 55.2 µM)	32 (≈ 55.2 µM)	> 32	> 32	8 (≈ 13.8 µM)	MIC [21]: > 32 µg/mL; MIC [22]: 16 µg/mL (≈ 27.6 µM)
NCCNCC(CN)(Cc1cc(C(F)(F)F)cc(C(F)(F)F)c1)Cc1cc(C(F)(F)F)cc(C(F)(F)F)c1	8 (≈ 14 µM)	8 (≈ 14 µM)	8 (≈ 14 µM)	8 (≈ 14 µM)	16 (≈ 28.1 µM)	8 (≈ 14 µM)	14 (≈ 24.6 µM)	8 (≈ 14 µM)	23 (≈ 40.4 µM)	8 (≈ 14 µM)	8 (≈ 14 µM)	1 (≈ 1.76 µM)	8 (≈ 14 µM)	32 (≈ 56.2 µM)	8 (≈ 14 µM)	4 (≈ 7.02 µM)	8 (≈ 14 µM)	32 (≈ 56.2 µM)	8 (≈ 14 µM)	8 (≈ 14 µM)	MIC [21]: 8 µg/mL (≈ 14 µM); MIC [22]: 8 µg/mL (≈ 14 µM)
